Test results taken from ChEMBL document CHEMBL1157203, “Synthesis and cytotoxic activity of gamma-aryl substituted alpha-alkylidene-gamma-lactones and alpha-alkylidene-gamma-lactams” (Bioorg Med Chem, 2008).
pIC50: −log10 of the molar value. Values joined by “and” are separate entries in the source; they are usually repeats but may differ in a detail not shown here. Identical values can stand only once.

Assays:
Format in all cases: functional, cell-based
NALM-6 = experiment: Cytotoxicity against human NALM6 cells after 48 hrs by MTT assay
Procedure, shortened: (§1)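 HL-60 (promyelocytic) and NALM-6 (lymphoblastic) cells grown in RPMI 1640 with 10% heat-inactivated FBS, streptomycin and penicillin, 37 °C, 5% CO2. Exponentially growing cells seeded at 8×10^3/well. Compounds prepared fresh from DMSO stocks and tested at 10^-7 to 10^-3 M for 46 h, then MTT 2 h. Formazan dissolved in 20% SDS/50% DMF pH 4.7, absorbance 562 and 630 nm. IC50 taken from concentration-response curves, means of at least 6 repeats ± SD.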

HL-60 = experiment: Cytotoxicity against human HL60 cells after 48 hrs by MTT assay; procedure, shortened: as §1
L1210 = experiment: Cytotoxicity against mouse L1210 cells after 48 hrs by tetrazolium dye method

| Structure (SMILES) | pIC50 (NALM-6; Homo sapiens, NALM-6, 48 h) | pIC50 (HL-60; Homo sapiens, HL-60, 48 h) | pIC50 (L1210; Mus musculus, L1210, 48 h) | pIC50 (HL-60; hl-60) | pIC50 (L1210; l1210) | pIC50 (NALM-6; nalm-6) |
| --- | --- | --- | --- | --- | --- | --- |
| C=C1CC(c2ccccc2)N(C)C1=O (configuration not stated) | 3.26 | 3.00 | < 4.30 |  |  |  |
| C=C1C(=O)OC(c2ccc(Br)cc2)C1C (configuration not stated) |  |  |  | 4.38 and 5.30 | 5.12 and 5.81 |  |
| C=C1C(=O)OC(c2ccc(OC)cc2)C1C (configuration not stated) |  |  |  | 4.42 and 5.24 | 4.85 and 5.44 | 4.41 and 5.28 |
| C=C1CC(c2ccc(Br)cc2)N(C)C1=O (configuration not stated) | 3.85 | 3.66 | < 4.30 |  |  |  |
| C=C1CC(c2ccc(Br)cc2)OC1=O (configuration not stated) | 4.07 | 4.69 | 5.89 |  |  |  |
| CC(C)/C=C1\CC(c2ccccc2)N(C)C1=O (configuration not stated) | 3.45 | 4.09 | < 4.30 |  |  |  |
| C=C1CC(c2ccc(OC)cc2)N(C)C1=O (configuration not stated) | 3.28 | 3.21 | < 4.30 |  |  |  |
| C=C1CC(c2cccc3ccccc23)OC1=O (configuration not stated) | 5.41 | 5.35 | 5.37 |  |  |  |
| CC(C)/C=C1/CC(c2ccccc2)OC1=O (configuration not stated) | 3.32 | 3.80 | < 4.30 |  |  |  |
| C=C1C(=O)OC(c2ccccc2)C1C (configuration not stated) | 5.10 | 5.05 |  | 5.05 | 5.40 and 4.55 | 5.10 |
| O=C1OC(c2ccccc2)C/C1=C\c1ccccc1 (configuration not stated) | 3.30 | < 3.00 | < 4.30 |  |  |  |
| C=C1CC(c2ccccc2)OC1=O (configuration not stated) | 5.04 | 4.43 | 5.85 |  |  |  |
